According to ChEMBL document CHEMBL3994605, “Synthesis and biological evaluation of curcumin inspired indole analogues as tubulin polymerization inhibitors” (Eur J Med Chem, 2017):
The source made the active and inactive calls. No cut-off for these calls is given here.

Key:
PC-3 [1] = assay: Cell cycle arrest in human PC3 cells assessed as accumulation at S phase at 5 uM after 24 hrs by propidium iodide staining based flow cytometry (reference value: 3.3 to 5.58%); format: functional
In short: (§1)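 PC-3 cells were seeded at 1 × 10^5 cells/mL, attached 24 h, then treated 24 h. Cells were fixed overnight in 70% ethanol in PBS. Staining used propidium iodide ([…]) with RNase A ([…]) and 0.1% Triton X-100 for 30 min at 37 °C in the dark. About 10,000 events per sample were acquired by flow cytometry.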

[2] = Inhibition of porcine brain tubulin polymerization assessed as reduction in incorporation of fluorescent reporter by fluorescence based assay; parameters: species or system Sus scrofa
In short: (§2)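 Cell-free mix contained porcine brain tubulin (2 mg/mL) in 80 mM PIPES pH 6.9 with 2.0 mM MgCl2, 0.5 mM EGTA, 1.0 mM GTP and glycerol, with or without compound. Polymerization was tracked as a time-dependent fluorescence rise from reporter incorporation (ex 360, em 440 nm), with nocodazole as positive control. Inhibition was scored versus the untreated control. For IC50, the concentration giving 50% inhibition of assembly was used.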

PC-3 [3] = assay: Cell cycle arrest in human PC3 cells assessed as accumulation at G2/M phase at 5 uM after 24 hrs by propidium iodide staining based flow cytometry (reference value: 12.2 to 24.74%); format: functional; in short: as §1
HeLa = assay: Antiproliferative activity against human HeLa cells after 48 hrs by MTT assay; format: functional, cell-based
In short: (§3)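 MTT read-out. Cells were seeded at 5 × 10^3 per well in DMEM or RPMI with 10% FBS and grown 24 h at 37 °C in CO2. Compound dilutions in medium, with vehicle control, were then added for 48 h. MTT (0.5 mg/mL in medium) was given for 4 h, formazan was dissolved in DMSO, and A570 was read. IC50 was taken from concentration–response curves as mean ± SD of three experiments run in triplicate.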

PC-3 [4] = assay: Induction of apoptosis in human PC3 cells assessed as chromatin condensation at 2.5 to 5 uM after 48 hrs by acridine orange/ethidium bromide staining based fluorescence microscopic method; format: functional, cell-based
In short: (§4)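 PC-3 cells were plated at 25,000 per well, grown 24 h, then exposed 48 h. Cells were PBS-washed, stained with acridine orange and ethidium bromide ([…]), and imaged immediately by fluorescence microscopy (ex 488, em 550 nm) at 200×.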

MDA-MB-231 [5] = assay: Potency index, ratio of curcumin IC50 to compound IC50 for human MDA-MB-231 cells; format: functional
PC-3 [6] = assay: Cell cycle arrest in human PC3 cells assessed as accumulation at subG1 phase at 2.5 uM after 24 hrs by propidium iodide staining based flow cytometry (reference value: 4.29 to 7.23%); format: functional; in short: as §1
BT-549 [7] = assay: Antiproliferative activity against human BT549 cells after 48 hrs by MTT assay; format: functional, cell-based; conditions: BT-549, 48 h; in short: as §3
PC-3 [8] = assay: Induction of apoptosis in human PC3 cells assessed as horse shoe shaped nuclei at 2.5 to 5 uM after 48 hrs by DAPI staining based fluorescence microscopic method; format: functional, cell-based
In short: (§5)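 PC-3 cells were seeded at 25,000 per well and adhered overnight, then exposed 48 h. Cells were fixed in 4% neutral buffered formalin for 20 min and permeabilized with 0.2% Triton X for 5 min. DAPI (1 mg/mL) staining ran 10 min at room temperature, followed by fluorescence microscopy (ex 350, em 460 nm) at 200×.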

DU-145 [9] = assay: Potency index, ratio of curcumin IC50 to compound IC50 for human DU145 cells; format: functional
PC-3 [10] = assay: Cell cycle arrest in human PC3 cells assessed as accumulation at G0/G1 phase at 2.5 uM after 24 hrs by propidium iodide staining based flow cytometry (reference value: 65.04 to 76.95%); format: functional; in short: as §1
PC-3 [11] = assay: Antiproliferative activity against human PC3 cells after 48 hrs by MTT assay; format: functional, cell-based; conditions: PC-3, 48 h; in short: as §3
PC-3 [12] = assay: Induction of apoptosis in human PC3 cells assessed as destructive fragmentation of nuclei at 2.5 to 5 uM after 48 hrs by acridine orange/ethidium bromide staining based fluorescence microscopic method; format: functional, cell-based; in short: as §4
PC-3 [13] = assay: Induction of apoptosis in human PC3 cells assessed as horse shoe shaped nuclei at 2.5 to 5 uM after 48 hrs by acridine orange/ethidium bromide staining based fluorescence microscopic method; format: functional, cell-based; in short: as §4
4T1 = assay: Antiproliferative activity against mouse 4T1 cells after 48 hrs by MTT assay; format: functional, cell-based; conditions: 4T1, 48 h; in short: as §3
PC-3 [14] = assay: Potency index, ratio of curcumin IC50 to compound IC50 for human PC3 cells; format: functional
DU-145 [15] = assay: Antiproliferative activity against human DU145 cells after 48 hrs by MTT assay; format: functional, cell-based; conditions: DU-145, 48 h; in short: as §3
PC-3 [16] = assay: Induction of apoptosis in human PC3 cells assessed as nuclear shrinkage at 2.5 to 5 uM after 48 hrs by DAPI staining based fluorescence microscopic method; format: functional, cell-based; in short: as §5
BT-549 [17] = assay: Potency index, ratio of curcumin IC50 to compound IC50 for human BT549 cells; format: functional
A549 = assay: Antiproliferative activity against human A549 cells after 48 hrs by MTT assay; format: functional, cell-based; conditions: A549, 48 h; in short: as §3
PC-3 [18] = assay: Induction of apoptosis in human PC3 cells assessed as pyknotic nuclei at 2.5 to 5 uM after 48 hrs by DAPI staining based fluorescence microscopic method; format: functional, cell-based; in short: as §5
PC-3 [19] = assay: Induction of apoptosis in human PC3 cells assessed as nuclear fragmentation at 2.5 to 5 uM after 48 hrs by DAPI staining based fluorescence microscopic method; format: functional, cell-based; in short: as §5
PC-3 [20] = assay: Induction of mitochondrial membrane potential loss in human PC3 cells assessed as ratio of green to red fluorescence at 5 uM after 24 hrs by JC1 staining based spectrofluorometric method (reference value: 0.103); format: functional
PC-3 [21] = assay: Cell cycle arrest in human PC3 cells assessed as accumulation at G2/M phase at 2.5 uM after 24 hrs by propidium iodide staining based flow cytometry (reference value: 12.2 to 24.74%); format: functional; in short: as §1
PC-3 [22] = assay: Induction of apoptosis in human PC3 cells assessed as cell membrane blebbing at 2.5 to 5 uM after 48 hrs by acridine orange/ethidium bromide staining based fluorescence microscopic method; format: functional; in short: as §4
PC-3 [23] = assay: Cell cycle arrest in human PC3 cells assessed as accumulation at S phase at 2.5 uM after 24 hrs by propidium iodide staining based flow cytometry (reference value: 3.3 to 5.58%); format: functional; in short: as §1
MDA-MB-231 [24] = assay: Antiproliferative activity against human MDA-MB-231 cells after 48 hrs by MTT assay; format: functional, cell-based; conditions: MDA-MB-231, 48 h; in short: as §3
Sus scrofa = species: Sus scrofa; assay: Inhibition of porcine brain tubulin polymerization assessed as reduction in incorporation of fluorescent reporter at 10 uM by fluorescence based assay relative to control; in short: as §2
PC-3 [25] = assay: Cell cycle arrest in human PC3 cells assessed as accumulation at subG1 phase at 5 uM after 24 hrs by propidium iodide staining based flow cytometry (reference value: 4.29 to 7.23%); format: functional; in short: as §1
RWPE-1 = assay: Antiproliferative activity against human RWPE1 cells after 48 hrs by MTT assay; format: cell-based; conditions: RWPE-1, 48 h; in short: as §3
HGC-27 = assay: Antiproliferative activity against human HGC27 cells after 48 hrs by MTT assay; format: functional, cell-based; conditions: HGC-27, 48 h; in short: as §3
PC-3 [26] = assay: Cell cycle arrest in human PC3 cells assessed as accumulation at G0/G1 phase at 5 uM after 24 hrs by propidium iodide staining based flow cytometry (reference value: 65.04 to 76.95%); format: functional; in short: as §1
PC-3 [27] = assay: Induction of apoptosis in human PC3 cells assessed as chromatin condensation at 2.5 to 5 uM after 48 hrs by DAPI staining based fluorescence microscopic method; format: functional, cell-based; in short: as §5
PC-3 [28] = assay: Cell cycle arrest in human PC3 cells assessed as accumulation at G0/G1 phase at 10 uM after 24 hrs by propidium iodide staining based flow cytometry (reference value: 65.04 to 76.95%); format: functional; in short: as §1
PC-3 [29] = assay: Cell cycle arrest in human PC3 cells assessed as accumulation at G2/M phase at 10 uM after 24 hrs by propidium iodide staining based flow cytometry (reference value: 12.2 to 24.74%); format: functional; in short: as §1
PC-3 [30] = assay: Cell cycle arrest in human PC3 cells assessed as accumulation at subG1 phase at 10 uM after 24 hrs by propidium iodide staining based flow cytometry (reference value: 4.29 to 7.23%); format: functional; in short: as §1
PC-3 [31] = assay: Cell cycle arrest in human PC3 cells assessed as accumulation at S phase at 10 uM after 24 hrs by propidium iodide staining based flow cytometry (reference value: 3.3 to 5.58%); format: functional; in short: as §1

| Structure (SMILES) | Activity (PC-3 [1]) [%] | IC50 [2] [µM] | Activity (PC-3 [3]) [%] | IC50 (HeLa) [µM] | Activity (PC-3 [4]) | Ratio IC50 (MDA-MB-231 [5]) | Activity (PC-3 [6]) [%] | IC50 (BT-549 [7]) [µM] | Activity (PC-3 [8]) | Ratio IC50 (DU-145 [9]) | Activity (PC-3 [10]) [%] | IC50 (PC-3 [11]) [µM] | Activity (PC-3 [12]) | Activity (PC-3 [13]) | IC50 (4T1) [µM] | Ratio IC50 (PC-3 [14]) | IC50 (DU-145 [15]) [µM] | Activity (PC-3 [16]) | Ratio IC50 (BT-549 [17]) | IC50 (A549) [µM] | further results |
| --- | --- | --- | --- | --- | --- | --- | --- | --- | --- | --- | --- | --- | --- | --- | --- | --- | --- | --- | --- | --- | --- |
| COc1ccc(OC)c(/C=C/C(=O)/C=C/c2c[nH]c3ccccc23)c1 | 1.36 | 10.2 | 55.93 | 6.59 | Active | 2.6 | 0.6 | 8.34 | Active | 3.7 | 38.65 | 6.34 | Active | Active | 16.1 | 1.9 | 7.71 | Active | 2.9 | 19 | Activity (PC-3 [18]): Active; Activity (PC-3 [19]): Active; Ratio (PC-3 [20]): 0.135; Activity (PC-3 [21]): 57.54%; Activity (PC-3 [22]): Active; Activity (PC-3 [23]): 2.43%; IC50 (MDA-MB-231 [24]): 6.02 µM; inhibition (Sus scrofa): 51.7%; Activity (PC-3 [25]): 1.31%; IC50 (RWPE-1): 18.6 µM; IC50 (HGC-27): 5.21 µM; Activity (PC-3 [26]): 41.11%; Activity (PC-3 [27]): Active |
| COc1cc(/C=C/C(=O)/C=C/c2c[nH]c3ccccc23)cc(OC)c1OC | 6.2 | 8.81 | 29.87 | 3.31 | Active | 1.4 | 4.74 | 8.72 | Active | 3.2 | 58.47 | 3.15 | Active | Active | 9.79 | 3.9 | 8.92 | Active | 2.8 | 8.01 | Activity (PC-3 [28]): 51.68%; Activity (PC-3 [18]): Active; Activity (PC-3 [19]): Active; Ratio (PC-3 [20]): 0.132; Activity (PC-3 [21]): 27.04%; Activity (PC-3 [22]): Active; Activity (PC-3 [29]): 31.42%; Activity (PC-3 [23]): 8.94%; IC50 (MDA-MB-231 [24]): 11.4 µM; inhibition (Sus scrofa): 57.3%; Activity (PC-3 [25]): 3.46%; IC50 (RWPE-1): 6.42 µM; Activity (PC-3 [30]): 5.99%; IC50 (HGC-27): 8.65 µM; Activity (PC-3 [26]): 58.52%; Activity (PC-3 [31]): 10.04%; Activity (PC-3 [27]): Active |
